Experimental data taken from ChEMBL document CHEMBL1649483, “Molecular analysis of the gyrA and gyrB quinolone resistance-determining regions of fluoroquinolone-resistant Clostridium difficile mutants selected in vitro” (2009).
Values after ≈ are worked out from the molar mass of the structure shown.

What was measured:
Type in all cases: functional
Clostridioides difficile [1] = assay: Antimicrobial activity against Clostridium difficile CD5d harboring GyrB Ser416Ala mutant gene selected after 4 ug/ml of moxifloxacin by Etest method
Clostridioides difficile [2] = assay: Antimicrobial activity against Clostridium difficile C253e selected after 4 ug/ml of moxifloxacin by Etest method
Clostridioides difficile [3] = assay: Antimicrobial activity against Clostridium difficile BI2B selected after 4 ug/ml of levofloxacin by Etest method
How it was run: (§1)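 Stable in vitro-selected mutant tested for gatifloxacin susceptibility by Etest, per the manufacturer's instructions, with an 8 μg/ml breakpoint. For selection, the parent was grown in antibiotic-free brain heart infusion (BHI) for 24 h at 35°C under anaerobic conditions. […] Later steps used double the MIC. Stability was confirmed by three subcultures.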

Clostridioides difficile [4] = assay: Antimicrobial activity against Clostridium difficile A422f selected after 4 ug/ml of moxifloxacin by Etest method; how it was run: as §1
Clostridioides difficile [5] = assay: Antimicrobial activity against Clostridium difficile 630e selected after 4 ug/ml of moxifloxacin by Etest method; how it was run: as §1
Clostridioides difficile [6] = assay: Antimicrobial activity against Clostridium difficile CD5F harboring GyrB Ser416Ala mutant gene selected after 8 ug/ml of levofloxacin by Etest method
Clostridioides difficile [7] = assay: Antimicrobial activity against Clostridium difficile 630 expressing tcdA and tcdB gene by Etest method
How it was run: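 Parent clinical or nontoxigenic isolate tested for gatifloxacin susceptibility by Etest, run per the manufacturer's instructions; a fluoroquinolone breakpoint of 8 μg/ml was applied.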

Clostridioides difficile [8] = assay: Antimicrobial activity against Clostridium difficile CD5h harboring GyrA Ala92Glu and GyrB Ser416Ala mutant genes selected after 8 ug/ml of moxifloxacin by Etest method
Clostridioides difficile [9] = assay: Antimicrobial activity against Clostridium difficile 630E harboring GyrA Ala118Val mutant gene selected after 8 ug/ml of levofloxacin by Etest method; how it was run: as §1
Clostridioides difficile [10] = assay: Antimicrobial activity against Clostridium difficile A422F harboring GyrB Leu451Phe mutant gene selected after 8 ug/ml of levofloxacin by Etest method; how it was run: as §1
Clostridioides difficile [11] = assay: Antimicrobial activity against Clostridium difficile A422c selected after 2 ug/ml of moxifloxacin by Etest method; how it was run: as §1
Clostridioides difficile [12] = assay: Antimicrobial activity against Clostridium difficile BI2f harboring GyrB Arg447Lys and Asp426Asn mutant gene selected after 32 ug/ml of moxifloxacin by Etest method; how it was run: as §1
Clostridioides difficile [13] = assay: Antimicrobial activity against Clostridium difficile BI2d harboring GyrB Arg447Lys and Asp426Asn mutant gene selected after 32 ug/ml of moxifloxacin by Etest method; how it was run: as §1
Clostridioides difficile [14] = assay: Antimicrobial activity against Clostridium difficile A422d selected after 4 ug/ml of moxifloxacin by Etest method; how it was run: as §1
Clostridioides difficile [15] = assay: Antimicrobial activity against Clostridium difficile A422D harboring GyrB Leu451Phe mutant gene selected after 8 ug/ml of levofloxacin by Etest method; how it was run: as §1
Clostridioides difficile [16] = assay: Antimicrobial activity against Clostridium difficile 630d selected after 4 ug/ml of moxifloxacin by Etest method; how it was run: as §1
Clostridioides difficile [17] = assay: Antimicrobial activity against Clostridium difficile CD5b harboring GyrB Ser416Ala mutant gene selected after 2 ug/ml of moxifloxacin by Etest method
Clostridioides difficile [18] = assay: Antimicrobial activity against Clostridium difficile A422E harboring GyrB Leu451Phe mutant gene selected after 8 ug/ml of levofloxacin by Etest method; how it was run: as §1
Clostridioides difficile [19] = assay: Antimicrobial activity against Clostridium difficile BI2A selected after 4 ug/ml of levofloxacin by Etest method; how it was run: as §1
Clostridioides difficile [20] = assay: Antimicrobial activity against Clostridium difficile 630a selected after 2 ug/ml of moxifloxacin by Etest method; how it was run: as §1
Clostridioides difficile [21] = assay: Antimicrobial activity against Clostridium difficile 630i harboring GyrB […] mutant gene selected after 8 ug/ml of moxifloxacin by Etest method; how it was run: as §1
Clostridioides difficile [22] = assay: Antimicrobial activity against Clostridium difficile CD5B harboring GyrB Ser416Ala mutant gene selected after 4 ug/ml of levofloxacin by Etest method
Clostridioides difficile [23] = assay: Antimicrobial activity against Clostridium difficile CD5i harboring GyrA Ala118Ser, Thr82Ala and GyrB Ser416Ala mutant genes selected after 8 ug/ml of moxifloxacin by Etest method
Clostridioides difficile [24] = assay: Antimicrobial activity against Clostridium difficile A422A selected after 4 ug/ml of levofloxacin by agar dilution method
Clostridioides difficile [25] = assay: Antimicrobial activity against Clostridium difficile CD5 1-g harboring GyrA Ala92Glu and GyrB Ser416Ala mutant genes selected after 8 ug/ml of moxifloxacin by agar dilution method
Clostridioides difficile [26] = assay: Antimicrobial activity against Clostridium difficile CD5h harboring GyrA Ala118Ser, Thr82Ala and GyrB Ser416Ala mutant genes selected after 8 ug/ml of moxifloxacin by agar dilution method
Clostridioides difficile [27] = assay: Antimicrobial activity against Clostridium difficile A422b selected after 2 ug/ml of moxifloxacin by agar dilution method
Clostridioides difficile [28] = assay: Antimicrobial activity against Clostridium difficile 630A selected after 4 ug/ml of levofloxacin by agar dilution method
Clostridioides difficile [29] = assay: Antimicrobial activity against Clostridium difficile 630a selected after 2 ug/ml of moxifloxacin by agar dilution method
Clostridioides difficile [30] = assay: Antimicrobial activity against Clostridium difficile A422H harboring GyrA Thr82Ile and GyrB Leu451Phe mutant genes selected after 8 ug/ml of levofloxacin by agar dilution method
Clostridioides difficile [31] = assay: Antimicrobial activity against Clostridium difficile C253g harboring GyrA Ala118Ser mutant gene selected after 8 ug/ml of moxifloxacin by agar dilution method
Clostridioides difficile [32] = assay: Antimicrobial activity against Clostridium difficile 630e selected after 4 ug/ml of moxifloxacin by agar dilution method
Clostridioides difficile [33] = assay: Antimicrobial activity against Clostridium difficile CD5b harboring GyrB Ser416Ala mutant gene selected after 2 ug/ml of moxifloxacin by agar dilution method
Clostridioides difficile [34] = assay: Antimicrobial activity against Clostridium difficile C253h harboring GyrA Ala118Ser mutant gene selected after 8 ug/ml of moxifloxacin by agar dilution method
Clostridioides difficile [35] = assay: Antimicrobial activity against Clostridium difficile A422G harboring GyrA Thr82Ile and GyrB Leu451Phe mutant genes selected after 8 ug/ml of levofloxacin by agar dilution method
Clostridioides difficile [36] = assay: Antimicrobial activity against Clostridium difficile C253C selected after 4 ug/ml of levofloxacin by agar dilution method
Clostridioides difficile [37] = assay: Antimicrobial activity against Clostridium difficile A422c selected after 2 ug/ml of moxifloxacin by agar dilution method
Clostridioides difficile [38] = assay: Antimicrobial activity against Clostridium difficile CD5f harboring GyrB Ser416Ala mutant gene selected after 4 ug/ml of moxifloxacin by agar dilution method
Clostridioides difficile [39] = assay: Antimicrobial activity against Clostridium difficile A422 expressing tcdA and tcdB gene by agar dilution method
Clostridioides difficile [40] = assay: Antimicrobial activity against Clostridium difficile CD5a harboring GyrB Ser416Ala mutant gene selected after 2 ug/ml of moxifloxacin by agar dilution method
Clostridioides difficile [41] = assay: Antimicrobial activity against Clostridium difficile CD5d harboring GyrB Ser416Ala mutant gene selected after 4 ug/ml of moxifloxacin by agar dilution method

Q: Which results are given for `COc1c(N2CCNC(C)C2)c(F)cc2c(=O)c(C(=O)O)cn(C3CC3)c12` (stereo unspecified) [GATIFLOXACIN]?
A: MIC (Clostridioides difficile [1]): 0.75 µg/mL; MIC (Clostridioides difficile [2]): 1 µg/mL; MIC (Clostridioides difficile [3]): 2 µg/mL; MIC (Clostridioides difficile [4]): 1.5 µg/mL; MIC (Clostridioides difficile [5]): 2 µg/mL; MIC (Clostridioides difficile [6]): 2 µg/mL; MIC (Clostridioides difficile [7]): 0.75 µg/mL (≈ 2 µM); MIC (Clostridioides difficile [8]): 3 µg/mL; MIC (Clostridioides difficile [9]): 3 µg/mL; MIC (Clostridioides difficile [10]): 2 µg/mL; MIC (Clostridioides difficile [11]): 1.5 µg/mL; MIC (Clostridioides difficile [12]): 6 µg/mL; MIC (Clostridioides difficile [13]): 6 µg/mL; MIC (Clostridioides difficile [14]): 1.5 µg/mL; MIC (Clostridioides difficile [15]): 2 µg/mL; MIC (Clostridioides difficile [16]): 2 µg/mL; MIC (Clostridioides difficile [17]): 0.75 µg/mL; MIC (Clostridioides difficile [18]): 2 µg/mL; MIC (Clostridioides difficile [19]): 2 µg/mL; MIC (Clostridioides difficile [20]): 0.75 µg/mL; MIC (Clostridioides difficile [21]): ≥ 32 µg/mL; MIC (Clostridioides difficile [22]): 0.5 µg/mL; MIC (Clostridioides difficile [23]): 16 µg/mL

Q: What does the source list for `C[C@H]1COc2c(N3CCN(C)CC3)c(F)cc3c(=O)c(C(=O)O)cn1c23.C[C@H]1COc2c(N3CCN(C)CC3)c(F)cc3c(=O)c(C(=O)O)cn1c23.O` [LEVOFLOXACIN]?
A: MIC (Clostridioides difficile [24]): 1 µg/mL; MIC (Clostridioides difficile [25]): 16 µg/mL; MIC (Clostridioides difficile [26]): 64 µg/mL; MIC (Clostridioides difficile [27]): 4 µg/mL; MIC (Clostridioides difficile [28]): 1 µg/mL; MIC (Clostridioides difficile [29]): 4 µg/mL; MIC (Clostridioides difficile [30]): 64 µg/mL; MIC (Clostridioides difficile [31]): 64 µg/mL; MIC (Clostridioides difficile [32]): 4 µg/mL; MIC (Clostridioides difficile [33]): 2 µg/mL; MIC (Clostridioides difficile [34]): 64 µg/mL; MIC (Clostridioides difficile [35]): 64 µg/mL; MIC (Clostridioides difficile [36]): 1 µg/mL; MIC (Clostridioides difficile [37]): 4 µg/mL; MIC (Clostridioides difficile [38]): 2 µg/mL; MIC (Clostridioides difficile [39]): 2 µg/mL; MIC (Clostridioides difficile [40]): 2 µg/mL; MIC (Clostridioides difficile [41]): 2 µg/mL
